Reference: ChEMBL document CHEMBL1125563, “Selective, centrally acting serotonin 5-HT2 antagonists. 1. 2- and 6-substituted 1-phenyl-3-(4-piperidinyl)-1H-indoles” (J Med Chem, 1992)

Tests used:
Rattus norvegicus [1] = test: Compound was evaluated for the inhibition of quipazine-induced head twitches after 24 hr (administered perorally); 0.12-0.57; format: functional; conditions: po
Mus musculus [2] = species on record: Mus musculus; test: Compound was evaluated for the inhibition of isolation-induced aggression at a threshold of 180 seconds; 1.1-2.6; format: functional
Outline: (§1)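 Isolated male NMRI mice (3 weeks) trained to attack a nonaggressive intruder of the same strain; only mice with attack latency <25 s included. Pretested just before dosing and 2 h after sc test substance; observation maximum 180 s; at least eight mice per dose.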

[3] = biological target: T1, Adrenergic receptor alpha-1 (Rattus norvegicus, UniProt P15823+P23944+P43140); test: Displacement of [3H]prazosin from Alpha-1 adrenergic receptor of whole rat brain membranes; format: cell membranes, Membrane
T1 sequence (P15823 whole entry): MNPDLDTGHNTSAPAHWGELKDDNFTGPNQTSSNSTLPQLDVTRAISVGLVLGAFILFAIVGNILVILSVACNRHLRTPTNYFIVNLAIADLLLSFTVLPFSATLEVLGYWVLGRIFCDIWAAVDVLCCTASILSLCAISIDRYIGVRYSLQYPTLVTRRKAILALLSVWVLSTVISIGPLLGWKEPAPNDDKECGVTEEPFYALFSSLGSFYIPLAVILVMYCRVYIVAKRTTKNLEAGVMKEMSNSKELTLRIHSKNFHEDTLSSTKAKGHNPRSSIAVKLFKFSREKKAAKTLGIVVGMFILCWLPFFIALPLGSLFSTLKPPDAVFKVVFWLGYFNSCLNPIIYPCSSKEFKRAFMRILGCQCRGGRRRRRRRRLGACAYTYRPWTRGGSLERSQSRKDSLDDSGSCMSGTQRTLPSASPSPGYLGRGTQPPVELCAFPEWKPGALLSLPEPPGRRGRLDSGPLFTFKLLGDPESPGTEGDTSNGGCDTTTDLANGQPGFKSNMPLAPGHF
T1 sequence (P23944 whole entry): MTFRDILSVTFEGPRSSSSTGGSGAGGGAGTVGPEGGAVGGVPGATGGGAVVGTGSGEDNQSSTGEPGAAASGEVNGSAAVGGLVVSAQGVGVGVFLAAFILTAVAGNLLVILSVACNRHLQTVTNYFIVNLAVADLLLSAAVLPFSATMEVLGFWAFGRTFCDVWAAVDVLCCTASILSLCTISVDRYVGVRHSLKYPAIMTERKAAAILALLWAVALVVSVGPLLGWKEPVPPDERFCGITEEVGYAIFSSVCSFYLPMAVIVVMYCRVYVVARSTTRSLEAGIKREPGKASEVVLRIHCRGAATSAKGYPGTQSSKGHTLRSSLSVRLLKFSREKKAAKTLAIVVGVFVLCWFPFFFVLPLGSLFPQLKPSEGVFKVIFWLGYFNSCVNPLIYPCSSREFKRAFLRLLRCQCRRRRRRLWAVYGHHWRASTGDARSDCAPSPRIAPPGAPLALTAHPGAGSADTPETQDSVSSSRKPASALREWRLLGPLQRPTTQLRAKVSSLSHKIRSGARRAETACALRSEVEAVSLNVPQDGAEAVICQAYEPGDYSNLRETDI
T1 sequence (P43140 whole entry): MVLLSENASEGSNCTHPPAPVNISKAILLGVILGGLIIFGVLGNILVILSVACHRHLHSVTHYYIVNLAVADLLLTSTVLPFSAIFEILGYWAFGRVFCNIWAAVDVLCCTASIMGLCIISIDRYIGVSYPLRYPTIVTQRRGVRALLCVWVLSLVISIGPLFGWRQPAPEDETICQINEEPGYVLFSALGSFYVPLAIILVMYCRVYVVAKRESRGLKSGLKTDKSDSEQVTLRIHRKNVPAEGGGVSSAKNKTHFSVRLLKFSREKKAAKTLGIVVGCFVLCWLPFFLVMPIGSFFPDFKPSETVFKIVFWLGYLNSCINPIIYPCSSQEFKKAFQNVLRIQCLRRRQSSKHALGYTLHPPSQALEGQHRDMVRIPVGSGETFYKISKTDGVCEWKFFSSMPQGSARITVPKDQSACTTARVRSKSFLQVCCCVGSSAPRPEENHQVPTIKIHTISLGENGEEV
Outline: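 α1 adrenoceptor binding measured as displacement of [3H]prazosin from whole rat brain membranes. Five test-drug concentrations spanning three decades in triplicate, two full curves; IC50 from log concentration-effect curves, logarithmic mean of at least two determinations.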

Rattus norvegicus [4] = test: Compound was evaluated for the inhibition of quipazine-induced head twitches after 2 h (administered subcutaneously); 0.011-0.12; format: functional; conditions: sc
Mus musculus [5] = species on record: Mus musculus; test: Compound was evaluated for the inhibition of isolation-induced aggression at a threshold of, 90 seconds; 1.3-2.9; format: functional; outline: as §1
Rattus norvegicus [6] = test: Compound was evaluated for the inhibition of quipazine-induced head twitches after 24 hr (administered subcutaneously); 0.014-0.48; conditions: sc
Rattus norvegicus [7] = test: Compound was evaluated for the inhibition of pergolide-induced reactions after 2 hr (administered subcutaneously); 1.8-14.4; format: functional; conditions: sc
Outline: (§2)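 Male Wistar rats with unilateral 6-OHDA lesions; test drug sc 2 h before pergolide (0.05 µmol/kg sc) to induce contralateral circling. Effect of each dose expressed as percent of mean of control sessions 1 week before and 1 week after, per rat; at least four rats per dose; ED50 by log-probit analysis.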

[8] = biological target: Serotonin 2 (5-HT2) receptor (Rattus norvegicus, UniProt P30994+P08909+P14842); test: Displacement of [3H]ketanserin from 5-hydroxytryptamine 2 receptor from rat cortical membranes.; format: cell membranes, Membrane
Outline: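 [3H]ketanserin displacement from rat cortical membranes (5-HT2). Five concentrations across three decades in triplicate, two full curves; IC50 estimated on a log-concentration scale, given as logarithmic mean of at least two determinations.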

Rattus norvegicus [9] = test: Compound was evaluated for the inhibition of pergolide-induced reactions after 2 hr (administered subcutaneously); 12-50; format: functional; conditions: sc; outline: as §2
Rattus norvegicus [10] = test: Compound was evaluated for the inhibition of quipazine-induced head twitches after 24 hr (administered perorally); 0.0091-0.16; conditions: po
D(2) dopamine receptor = D(2) dopamine receptor (Rattus norvegicus, UniProt P61169); test: Displacement of [3H]-spiperone from Dopamine receptor D2 from rat striatal membranes; format: cell membranes, Membrane
Outline: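 [3H]spiperone displacement from rat striatal membranes (D2). Five test-drug concentrations over three decades, in triplicate, two full curves; IC50 from log concentration-effect curves, reported as logarithmic mean of at least two determinations.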

Rattus norvegicus [11] = test: Compound was evaluated for the inhibition of quipazine-induced head twitches after 2 hr (administered subcutaneously); 0.012-0.095; format: functional; conditions: sc
Rattus norvegicus [12] = test: Compound was evaluated for the inhibition of quipazine-induced head twitches after 24 h (administered perorally); 0.031-0.20; format: functional; conditions: po
Rattus norvegicus [13] = test: Compound was evaluated for the inhibition of pergolide-induced reactions after 2 hr (administered subcutaneously); 9.7-87; conditions: sc
Rattus norvegicus [14] = test: Compound was evaluated for the inhibition of pergolide-induced reactions after 2 hr (administered subcutaneously); 9.7-87; format: functional; conditions: sc; outline: as §2
Rattus norvegicus [15] = test: Compound was evaluated for the inhibition of quipazine-induced head twitches after 2 hr (administered subcutaneously); 0.072-0.45; format: functional; conditions: sc
Mus musculus [16] = species on record: Mus musculus; test: Compound was evaluated for the inhibition of isolation-induced aggression at a threshold of, 90 seconds; 3.5-18.4; format: functional
Mus musculus [17] = species on record: Mus musculus; test: Compound was evaluated for the inhibition of isolation-induced aggression at a threshold of 180 seconds; 2.3-12.4; format: functional
Rattus norvegicus [18] = test: Compound was evaluated for the inhibition of quipazine-induced head twitches after 2 hr (administered subcutaneously); 0.056-0.18; format: functional; conditions: sc
[19] = biological target: T2, Alpha-1A adrenergic receptor (Rattus norvegicus, UniProt P43140); test: Compound was tested for the displacement of [3H]prazosin from alpha-1 adrenergic receptor of rat whole brain membranes
T2 sequence (P43140 whole entry): T1 sequence (P43140 whole entry)

Mus musculus [20] = species on record: Mus musculus; test: Compound was evaluated for the inhibition of isolation-induced aggression at a threshold of 180 seconds
Mus musculus [21] = species on record: Mus musculus; test: Compound was evaluated for the inhibition of isolation-induced aggression at a threshold of, 90 seconds
Rattus norvegicus [22] = test: Compound was evaluated for the inhibition of pergolide-induced reactions after 2 hr (administered subcutaneously); format: functional; conditions: sc; outline: as §2
Rattus norvegicus [23] = test: Compound was evaluated for the inhibition of quipazine-induced head twitches after 24 hr (administered subcutaneously); 0.35-2.7; format: functional; conditions: sc

D(2) dopamine receptor, sequence (P61169 whole entry): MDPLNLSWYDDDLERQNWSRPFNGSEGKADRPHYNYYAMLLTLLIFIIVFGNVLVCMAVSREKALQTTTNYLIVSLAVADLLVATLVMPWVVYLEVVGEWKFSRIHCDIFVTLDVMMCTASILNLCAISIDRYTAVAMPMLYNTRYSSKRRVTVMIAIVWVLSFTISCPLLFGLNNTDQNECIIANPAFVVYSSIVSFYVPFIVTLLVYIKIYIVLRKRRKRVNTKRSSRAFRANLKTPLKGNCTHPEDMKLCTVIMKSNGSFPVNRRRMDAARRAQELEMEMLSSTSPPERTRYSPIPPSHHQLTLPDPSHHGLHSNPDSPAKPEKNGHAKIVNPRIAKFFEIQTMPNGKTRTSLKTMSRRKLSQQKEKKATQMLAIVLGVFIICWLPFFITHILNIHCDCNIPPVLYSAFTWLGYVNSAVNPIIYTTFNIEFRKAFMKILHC

O=C1NCCN1CCN1CCC(c2cn(-c3ccc(F)cc3)c3ccccc23)CC1
ED50 (Rattus norvegicus [1]): 0.26 µmol/kg
ED50 (Mus musculus [2]): 1.7 µmol/kg
IC50 [3]: 3 nM
ED50 (Rattus norvegicus [4]): 0.036 µmol/kg
ED50 (Mus musculus [5]): 1.9 µmol/kg
ED50 (Rattus norvegicus [6]): 0.082 µmol/kg
ED50 (Rattus norvegicus [7]): 5.1 µmol/kg
IC50 [8]: 0.72 nM

O=C1NCCN1CCN1CCC(c2cn(-c3ccc(F)cc3)c3cc(F)ccc23)CC1
ED50 (Rattus norvegicus [9]): 25 µmol/kg
ED50 (Rattus norvegicus [10]): 0.038 µmol/kg
IC50 (D(2) dopamine receptor): 36 nM
IC50 [3]: 2.2 nM
ED50 (Rattus norvegicus [11]): 0.034 µmol/kg
IC50 [8]: 0.73 nM

Cc1c(C2CCN(CCN3CCNC3=O)CC2)c2ccccc2n1-c1ccc(F)cc1
ED50 (Rattus norvegicus [12]): 0.078 µmol/kg
IC50 [3]: 76 nM
ED50 (Rattus norvegicus [13]): 29 µmol/kg
ED50 (Rattus norvegicus [14]): 29 µmol/kg
ED50 (Rattus norvegicus [15]): 0.18 µmol/kg
IC50 [8]: 0.59 nM

c1cc2c(c(N3CCNCC3)c1)OCCO2 [ELTOPRAZINE]
ED50 (Mus musculus [16]): 8 µmol/kg
ED50 (Mus musculus [17]): 5.4 µmol/kg

Cc1nc2sccn2c(=O)c1CCN1CCC(=C(c2ccc(F)cc2)c2ccc(F)cc2)CC1 [RITANSERIN]
ED50 (Rattus norvegicus [18]): 0.1 µmol/kg
IC50 [19]: 47 nM
ED50 (Mus musculus [20]): > 10 µmol/kg
ED50 (Mus musculus [21]): > 10 µmol/kg
ED50 (Rattus norvegicus [22]): > 21 µmol/kg
ED50 (Rattus norvegicus [23]): 0.98 µmol/kg
